Measurements as given in ChEMBL document CHEMBL5352442, “Structure-based design, synthesis and evaluation of a novel family of PEX5-PEX14 interaction inhibitors against Trypanosoma” (Eur J Med Chem, 2022).

Assays:
[1] = Inhibition of biotinylated PEX5 (unknown origin)/N-terminal His-tagged Trypanosoma brucei PEX14 (19 to 84 residues) expressed in Escherichia coli BL21 by AlphaScreen assay
Method in brief: (§1)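 Streptavidin donor and Ni-chelate acceptor beads each 5 μg/mL. Inhibitor serial dilutions at constant 5% DMSO.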

[2] = Inhibition of biotinylated PEX5 (unknown origin)/N-terminal His-tagged Trypanosoma cruzi PEX14 (19 to 84 residues) expressed in Escherichia coli BL21 by AlphaScreen assay; method in brief: as §1
[3] = Binding affinity to Ni-NTA-ATTO647-labeled N-terminal His-tagged Trypanosoma brucei PEX14 (19 to 84 residues) expressed in Escherichia coli BL21 assessed as dissociation constant by MST assay
Method in brief: (§2)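 PEX14 N-terminal domain (aa 19–84, N-His), purified by Ni-NTA and then SEC in PBS, labeled with Ni-NTA-ATTO647 at protein:label 2:1 for 1 h at room temperature in the dark. Buffer: 50 mM Tris-HCl pH 7.4, 150 mM NaCl, 10 mM MgCl2, 0.0125% Tween 20. Labeled protein 200 nM with inhibitor serial dilution, 5% DMSO. Triplicates; Kd from MST fit; mean of n = 3.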

[4] = Binding affinity to Ni-NTA-ATTO647-labeled N-terminal His-tagged Trypanosoma cruzi PEX14 (19 to 84 residues) expressed in Escherichia coli BL21 assessed as dissociation constant by MST assay; method in brief: as §2
[5] = system: Trypanosoma brucei brucei; experiment: Trypanocidal activity against bloodstream form of Trypanosoma brucei brucei incubated for 66 hrs by resazurin dye based assay; type: functional, organism-based
Method in brief: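 T. b. brucei Lister 427 bloodstream form in HMI-11 with 10% FBS, 37 °C, 5% CO2. Ten-point 1:1 serial dilutions in quadruplicate; final 2×10^3 parasites/mL. After 66 h, resazurin was added and plates incubated to 72 h. Fluorescence ex 530/em 585 nm, medium background subtracted, survival normalized to no-compound well. IC50 from sigmoidal nonlinear regression.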

Question: With CCN1C(=O)c2ccccc2Oc2cc(NC(=O)Cc3cccc4ccccc34)ccc21 as the molecule, how does the EC50 [1] read?
Answer: 69 µM

Question: And the EC50 [2]?
Answer: 4520 µM

Question: What about the Kd [3] of the same molecule?
Answer: 147 µM

Question: And the Kd [4]?
Answer: 42 µM

Question: What about the IC50 [5] of the same molecule?
Answer: 6.35 µM

Question: With CCN1C(=O)c2ccccc2Oc2cc(NS(=O)(=O)Cc3ccccc3)ccc21 as the molecule, how does the EC50 [1] read?
Answer: 3630 µM

Question: And the EC50 [2]?
Answer: 6830 µM

Question: What about the Kd [3] of the same molecule?
Answer: 158 µM

Question: What about the Kd [4] of the same molecule?
Answer: 252 µM

Question: And the IC50 [5]?
Answer: 19.4 µM

Question: Which EC50 [1] does the source give for CCN1C(=O)c2ccccc2Oc2cc(NC(=O)Cc3cccnc3)ccc21 here?
Answer: 843 µM

Question: And the EC50 [2]?
Answer: 1230 µM

Question: What about the Kd [3] of the same molecule?
Answer: 1460 µM

Question: And the Kd [4]?
Answer: 3450 µM

Question: And the IC50 [5]?
Answer: 29.4 µM

Question: What does the source list for CCN1C(=O)c2ccccc2Oc2cc(NC(=O)Cn3nnc4ccccc43)ccc21?
Answer: EC50 [1]: 351 µM; EC50 [2]: 13000 µM; Kd [3]: 14 µM; Kd [4]: 3 µM; IC50 [5]: 7.9 µM

Question: Which EC50 [1] does the source give for CCN1C(=O)c2ccccc2Oc2cc(NC(=O)Cc3c[nH]c4ccccc34)ccc21 here?
Answer: 109 µM

Question: What about the EC50 [2] of the same molecule?
Answer: 677 µM

Question: What about the Kd [3] of the same molecule?
Answer: 13 µM

Question: What about the Kd [4] of the same molecule?
Answer: 9 µM

Question: What about the IC50 [5] of the same molecule?
Answer: 13.7 µM

Question: For CS(=O)(=O)N1C(=O)c2ccccc2Oc2cc(NC(=O)Cc3ccc(F)cc3)ccc21, which EC50 [1] is on record?
Answer: 422 µM

Question: What about the EC50 [2] of the same molecule?
Answer: 10300 µM

Question: And the Kd [3]?
Answer: 2 µM

Question: And the Kd [4]?
Answer: 3000 µM

Question: And the IC50 [5]?
Answer: 19.3 µM

Question: Which EC50 [1] does the source give for COC(=O)N1C(=O)c2ccccc2Oc2cc(NC(=O)Cc3ccc(F)cc3)ccc21 here?
Answer: 480 µM

Question: And the Kd [3]?
Answer: 369 µM

Question: What about the Kd [4] of the same molecule?
Answer: 258 µM

Question: And the IC50 [5]?
Answer: 7.7 µM

Question: Which results are given for O=C(Cc1ccc(F)cc1)Nc1ccc2c(c1)Oc1ccccc1C(=O)N2?
Answer: EC50 [1]: 11000 µM; EC50 [2]: 551 µM; IC50 [5]: 20.7 µM

Question: With CCN1C(=O)c2ccccc2Oc2cc(NC(=O)Cc3cnccn3)ccc21 as the molecule, how does the EC50 [1] read?
Answer: 741 µM

Question: And the EC50 [2]?
Answer: 1930 µM

Question: And the Kd [3]?
Answer: 840 µM

Question: And the IC50 [5]?
Answer: 47.6 µM

Question: Which results are given for CCN1C(=O)c2ccccc2Oc2cc(NC(=O)Cc3ccccc3)ccc21?
Answer: EC50 [1]: 1090 µM; EC50 [2]: 788 µM; IC50 [5]: 13.3 µM

Question: Which results are given for CCN1C(=O)c2ccccc2Oc2cc(NC(=O)Cc3cccc(Cl)c3)ccc21?
Answer: EC50 [1]: 500 µM; EC50 [2]: 2930 µM; Kd [3]: 44 µM; Kd [4]: 64 µM; IC50 [5]: 7.38 µM

Question: Which results are given for CCN1C(=O)c2ccccc2Sc2cc(NC(=O)Cc3ccc(F)cc3)ccc21?
Answer: EC50 [1]: 230 µM; EC50 [2]: 637 µM; Kd [3]: 951 µM; Kd [4]: 56 µM; IC50 [5]: 5.4 µM

Question: Which results are given for COC(=O)CN1C(=O)c2ccccc2Oc2cc(NC(=O)Cc3ccc(F)cc3)ccc21?
Answer: EC50 [1]: 7230 µM; EC50 [2]: 4590 µM; IC50 [5]: 11.6 µM

Question: For CCN1C(=O)c2ccccc2Oc2cc(NC(=O)Cc3cscn3)ccc21, which Kd [3] is on record?
Answer: 61000 µM

Question: And the Kd [4]?
Answer: 1700 µM

Question: And the IC50 [5]?
Answer: 57.5 µM

Question: Which results are given for CCN1C(=O)c2ccccc2Oc2cc(NC(=O)Cc3ccc(F)cc3)ccc21?
Answer: EC50 [1]: 875 µM; EC50 [2]: 4590 µM; Kd [3]: 131 µM; Kd [4]: 124 µM; IC50 [5]: 8.12 µM

Question: With CCN1C(=O)c2ccccc2Oc2cc(NC(=O)Cc3ccc(Cl)cc3)ccc21 as the molecule, how does the EC50 [1] read?
Answer: 54 µM

Question: What about the EC50 [2] of the same molecule?
Answer: 2370 µM

Question: And the Kd [3]?
Answer: 385 µM

Question: What about the Kd [4] of the same molecule?
Answer: 2800 µM

Question: And the IC50 [5]?
Answer: 5.39 µM

Question: Which EC50 [1] does the source give for CCN1C(=O)c2ccccc2Oc2cc(NC(=O)[C@@H](N)c3ccccc3)ccc21 here?
Answer: 253 µM

Question: What about the EC50 [2] of the same molecule?
Answer: 421 µM

Question: And the Kd [3]?
Answer: 625 µM

Question: What about the Kd [4] of the same molecule?
Answer: 10200 µM

Question: And the IC50 [5]?
Answer: 13.4 µM

Question: What does the source list for CCN1C(=O)c2ccccc2Oc2cc(NS(=O)(=O)c3ccccc3)ccc21?
Answer: EC50 [1]: 935 µM; EC50 [2]: 778 µM; Kd [3]: 20 µM; Kd [4]: 12 µM; IC50 [5]: 7.1 µM

Question: With CCN1C(=O)c2ccccc2Oc2cc(NC(=O)Oc3ccccc3)ccc21 as the molecule, how does the EC50 [1] read?
Answer: 250 µM

Question: And the EC50 [2]?
Answer: 3590 µM

Question: And the Kd [3]?
Answer: 232 µM

Question: And the Kd [4]?
Answer: 100000 µM

Question: What about the IC50 [5] of the same molecule?
Answer: 52.8 µM

Question: Which results are given for CC(C)N1C(=O)c2cccnc2Sc2cc(NC(=O)Cc3ccc(F)cc3)ccc21?
Answer: EC50 [1]: 1050 µM; EC50 [2]: 2290 µM; Kd [3]: 24 µM; Kd [4]: 5 µM; IC50 [5]: 0.86 µM

Question: With CCN1C(=O)c2ccccc2Oc2cc(NC(=O)Cc3ccsc3)ccc21 as the molecule, how does the EC50 [1] read?
Answer: 825 µM

Question: And the EC50 [2]?
Answer: 2360 µM

Question: What about the Kd [3] of the same molecule?
Answer: 29 µM

Question: What about the Kd [4] of the same molecule?
Answer: 9 µM

Question: And the IC50 [5]?
Answer: 8.3 µM

Question: For CC(C)N1C(=O)c2cccnc2[S+]([O-])c2cc(NC(=O)Cc3ccc(F)cc3)ccc21 (stereo unspecified), which EC50 [1] is on record?
Answer: 1730 µM

Question: Which EC50 [1] does the source give for CCN1C(=O)c2ccccc2Oc2cc(NC(=O)[C@@H](NC(=O)OC(C)(C)C)c3ccccc3)ccc21 here?
Answer: 318 µM

Question: What about the EC50 [2] of the same molecule?
Answer: 1610 µM

Question: What about the Kd [3] of the same molecule?
Answer: 380 µM

Question: And the Kd [4]?
Answer: 2 µM

Question: And the IC50 [5]?
Answer: 58.5 µM
